Screens (PubChem)
Most compounds without a hit are left out; they make up all but 3% or so of the library.
SR-BI DiI inh: mouse SR-BI HDL lipid transfer inhibition; Q61009; ldlA[mSR-BI] CHO cells, DiI-HDL uptake fluorescence, 3 h; inhibition, % at 12.5 µM; actives 0.96% (n = 320,000);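 active means mean replicate inhibition of at least 70% and a set share of replicates each scoring 70 or more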
Target sequence (Q61009 whole entry, looked up): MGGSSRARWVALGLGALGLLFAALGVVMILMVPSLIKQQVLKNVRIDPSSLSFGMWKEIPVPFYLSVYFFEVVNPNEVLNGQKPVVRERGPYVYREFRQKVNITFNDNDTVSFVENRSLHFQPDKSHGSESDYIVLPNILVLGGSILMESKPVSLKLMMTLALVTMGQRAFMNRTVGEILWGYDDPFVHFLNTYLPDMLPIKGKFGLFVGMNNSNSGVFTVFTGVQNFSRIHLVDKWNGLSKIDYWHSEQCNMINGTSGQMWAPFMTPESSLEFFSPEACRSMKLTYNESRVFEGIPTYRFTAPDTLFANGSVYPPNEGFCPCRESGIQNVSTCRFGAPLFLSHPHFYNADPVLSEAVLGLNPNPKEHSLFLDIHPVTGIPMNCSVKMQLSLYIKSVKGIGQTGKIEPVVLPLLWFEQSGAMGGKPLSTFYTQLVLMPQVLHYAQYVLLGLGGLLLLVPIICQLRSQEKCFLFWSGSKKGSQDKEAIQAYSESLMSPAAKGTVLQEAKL
TMEM16A inh: mouse TMEM16A channel inhibition, primary screen; normalized B-score (activity score, 25-100; higher = stronger inhibition) at 10 µM; HEK293 TMEM16A/YFP iodide influx fluorescence, ionomycin; actives 1.2% (n = 310,000); AID 588511;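 active means ratio plate-corrected score three or more library SD toward inhibition, starting fluorescence score within five deviations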;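 further: score derived from kinetic fluorescence span divided by baseline fluorescence per well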
ANO1 activ: activates or potentiates the mouse TMEM16A chloride channel; Q8BHY3; HEK293 TMEM16A/YFP-H148Q/I152L, iodide quench fluorescence; stronger effect = lower value; B-score at 10 µM; actives 0.3% (n = 340,000);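 active means fluorescence-ratio B-score plate-corrected deviation score at least 3 library SD below zero, with starting fluorescence score within 5 deviations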;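 further: channel opened by trigger with iodide after compound preincubation; score built on the fluorescence ratio of max minus min over baseline; more negative score means more quench and so TMEM16A activation or potentiation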
FID counter: counter-screen for HCV NS3 helicase inhibitors: DNA intercalator displacement | AID 1845 | DNA fluorescent intercalator displacement, fluorescence | actives 0.17% (n = 290,000) | inhibition, % at 7.9 µM; in the data active means inhibition above about 37%;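 further: higher means more ethidium bromide displaced from hairpin DNA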
Kir21 block: blocks the mouse Kir2.1 inward-rectifier potassium channel; actives 0.85% (n = 310,000); HEK293-Kir2.1, FluxOR thallium flux fluorescence; stronger effect = lower value; P35561; AID 1672; B-score at 10 µM;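 active means fluorescence ratio B-score at or below minus 3 SD of library scores, with starting-brightness B-score within 2 SD, cut at about -4.2 in these data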;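 further: channel flux triggered by added potassium and thallium sulfate stimulus; B-score of peak minus minimum fluorescence over baseline after thallium stimulus; more negative B-score means stronger Kir2.1 block with less thallium influx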
SR-BI DiI-HDL act: enhances SR-BI lipid uptake from DiI-HDL; CHO ldlA[mSR-BI] cells, DiI-HDL uptake fluorescence, 3 h; 100 = double the neutral-control signal; actives 0.096% (n = 320,000); activation, % at 12.5 µM; AID 504775;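 active means mean replicate activation of at least 60% and every replicate at or above 60%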
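material = CHO ldlA[mSR-BI] cells | medium = Ham's F12 with 0.5% BSA, HEPES 25 mM, pH 7.4 | reagent = fluorescent DiI-HDL, 10 µg/mL final | compound dosing = single-point compound dose | incubation = 3 h, 37 °C | measured by = bottom-read fluorescence, 550/595 nm | measure = HDL uptake via cellular fluorescence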
TMEM16A reconf: TMEM16A (mouse) chloride channel inhibition, re-confirmation; inhibition, % at 10 µM; actives 39% (n = 2,300); shares compounds with TMEM16A inh; HEK293 TMEM16A/YFP-H148Q, iodide quench fluorescence; ionomycin added to raise cell calcium;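 active means mean duplicate percent inhibition, scaled so buffer wells are 0 and the reference blocker 100, over three buffer SD above buffer mean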
TMEM16A Ca cntr: calcium mobilization counter-screen hit for TMEM16A inhibitor series; shares compounds with TMEM16A inh; calcium response (% of ionomycin), % at 10 µM; TMEM16A/YFP HEK293, Fluo4 calcium mobilization; actives 2% (n = 2,300); AID 652231;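 active means duplicate-averaged calcium signal over 20% of the ionomycin maximum, relative to buffer baseline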;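 further: each well's signal is peak minus trough fluorescence divided by its pre-addition baseline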
YFP-HEK293 quench: counter-screen for TMEM16A inhibitors: effect in parental YFP-HEK293 cells. AID 652233. iodide YFP quench, ionomycin. YFP ratio F(max-min)/F0 at 10 µM. 2,300 tested, under 10 active. shares compounds with TMEM16A inh;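 active means yellow fluorescent protein signal ratio exceeding the buffer control mean by over 5 SD of those controls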;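 further: ratio is mean of duplicate wells from kinetic YFP trace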
ClC-1 rat inh: selectivity of TMEM16A inhibitors: inhibition of rat ClC-1 chloride channel; shares compounds with TMEM16A inh; CHO ClC-1-YFP, iodide influx fluorescence quench; iodide control reads 0, buffer control 100; ratio percent, % at 10 µM; 2,300 tested, under 10 active;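 active means duplicate-mean ratio percent above the mean of iodide-only control wells, which defines zero, plus 5 of their SD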;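 further: higher percent means stronger block of ClC-1 iodide influx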
Numbers stand for hits; – = inactive; · = no result given.

SMILES	SR-BI DiI inh	TMEM16A inh	ANO1 activ	FID counter	Kir21 block	SR-BI DiI-HDL act	TMEM16A reconf	TMEM16A Ca cntr	YFP-HEK293 quench	ClC-1 rat inh
COc1ccc(C(=O)C2CN(c3ccccc3)CC2c2ccc(Cl)cc2)cc1 (stereo unspecified)	–	25	–	–	–	–	–	–	–	–
Cc1ccc(S(=O)(=O)N/N=C/c2c[nH]c3ccccc23)cc1	–	25	–	–	–	–	28%	–	–	–
O=C(CSc1ncnc2c1oc1ccccc12)N1CCCc2ccccc21	–	100	–	–	–	–	28%	–	–	–
COc1ccc(C)cc1NC(=S)N1CC(C)OC(C)C1 (stereo unspecified)	–	–	–	–	–	–	·	·	·	·
Cc1cc(C(=O)CSc2ccc(F)cc2)cc(C)c1OC(=S)N(C)C	–	100	–	–	–	–	–	–	–	–
CC(C)(C)NC(=O)Cn1c(SCC(=O)NC2CC2)nc2ccccc21	·	–	–	–	–	·	·	·	·	·
COc1cccc(/C=N/NC(=O)c2ccc(=O)[nH]n2)c1O	·	–	–	–	–	·	·	·	·	·
COc1ccc2[nH]c(=O)c(CN(CCO)S(=O)(=O)c3ccc(C)cc3)cc2c1	–	–	–	–	–	–	·	·	·	·
c1nc(NCC2CCCO2)c2[nH]cnc2n1 (stereo unspecified)	–	25	–	–	–	–	–	–	–	–
O=C(NNC1=C(C(=O)C(F)(F)F)CCC1)c1ccc(Cl)cc1	93.2	25	–	–	–	–	23.5%	–	–	–
CC1Cc2ccccc2N1C(=S)Nc1ccc(S(N)(=O)=O)cc1 (stereo unspecified)	–	100	–	–	–	–	–	–	–	–
COc1ccccc1C(=O)NC(=O)Nc1nc(-c2ccccc2)cc(C(F)(F)F)n1	–	25	–	–	–	–	–	–	–	–
CC(C(=O)NCc1cccs1)N1CCN(S(=O)(=O)c2ccc3c(c2)OCCCO3)CC1 (stereo unspecified)	–	·	–	·	·	–	·	·	·	·
COc1ccc2cc(CN(Cc3cccnc3)S(=O)(=O)c3ccccc3)c(=O)[nH]c2c1	–	100	–	–	–	–	–	–	–	–
Cc1cc(S(=O)(=O)N2CCN(Cc3ccc4c(c3)OCO4)CC2)cc(C)c1N1CCCC1=O	–	100	–	–	–	–	33%	–	–	–
O=C(OCc1nnc(-c2ccccc2)o1)C1CC(=O)N(CCc2ccccc2)C1 (stereo unspecified)	–	·	–	·	·	–	·	·	·	·
CN(CC(=O)Nc1cccc(F)c1)C(=O)Cc1n[nH]c(=O)c2ccccc12	–	–	–	·	–	–	·	·	·	·
Cc1occc1C(=O)N/N=C/C=C/c1ccc(N(C)C)cc1	–	–	–	–	–	–	–	–	–	–
CCOC(=O)c1ccc(NC(=O)C2CCCN(S(=O)(=O)c3ccc(F)cc3)C2)cc1 (stereo unspecified)	–	25	–	–	–	–	17.5%	–	–	–
O=C(NCCc1cn2ccccc2n1)c1cc(COc2ccc3ncccc3c2)on1	–	100	–	–	–	–	19%	–	–	–
COc1ccc2[nH]cc(/C=N/NS(=O)(=O)c3ccc(C)cc3)c2c1	–	25	–	–	–	–	28%	–	–	–
CNS(=O)(=O)c1cccc(C(=O)OCC(=O)/C=C2/N(C)c3ccccc3C2(C)C)c1	–	–	–	–	–	–	21%	–	–	–
COc1ccc(C2(c3ccc(OC)cc3)NC(=O)N(CC(=O)NC3CCS(=O)(=O)C3)C2=O)cc1 (stereo unspecified)	–	·	–	·	·	–	·	·	·	·
CC(=O)c1ccc(NC(=O)N2CCN(c3ccc(C)cc3)C(C)C2)cc1 (stereo unspecified)	–	25	–	–	–	–	–	–	–	–
Cc1ccc(S(=O)(=O)CC2CSc3nc4ccccc4n32)cc1 (stereo unspecified)	–	25	–	–	–	–	36%	–	–	–
SMILES	SR-BI DiI inh	TMEM16A inh	ANO1 activ	FID counter	Kir21 block	SR-BI DiI-HDL act	TMEM16A reconf	TMEM16A Ca cntr	YFP-HEK293 quench	ClC-1 rat inh
CN(CC(=O)Nc1ccc(F)cc1)C(=O)c1ccccc1Sc1ccccc1C#N	–	·	–	·	·	–	·	·	·	·
Cc1ccc(NC(=O)CN2C(=O)C3CC=C(Cl)CC3C2=O)cc1 (stereo unspecified)	–	–	–	–	–	–	·	·	·	·
O=C(N/N=C/c1ccc(O)c(Br)c1)c1cc2c(ccc3ccccc32)o1	–	–	–	–	–	–	·	·	·	·
CCCC(=O)Nc1nc(C(=O)OCC)cs1	–	–	–	–	–	–	·	·	·	·
COc1cccc(NC(=O)CN(C)C(=O)CC2CCCC2)c1	–	·	–	·	·	–	·	·	·	·
COc1ccc(OC)c(/C=C/c2nc3ccccc3[nH]c2=O)c1	–	–	–	–	–	–	–	–	–	–
COc1ccc(CNC(=O)c2sccc2-c2ccccc2)cc1OC	–	–	–	–	–	–	·	·	·	·
C=CCC[C@H](Cc1ccc(F)cc1)C(=O)OC[C@@H](NC(=O)[C@@H](CC=C)CC(=O)N(CCO)Cc1ccccc1)C(C)(C)C	–	·	–	·	·	–	·	·	·	·
COc1ccc(/C(O)=C/C(=O)C(=O)NNC(=O)C(O)(c2ccccc2)c2ccccc2)cc1	–	100	-10	–	–	–	20%	–	–	–
Cc1ccc(S(=O)(=O)N(Cc2ccccc2)Cc2ccco2)cc1	–	100	–	–	-5.04	–	28.0%	–	–	–
CN(C)CCCN1c2ccccc2Sc2ccccc21	–	–	–	–	–	–	·	·	·	·
CC(=O)N1c2ccc(S(=O)(=O)N(C)CC(=O)Nc3cccc(C)c3)cc2CC1C (stereo unspecified)	–	–	–	–	–	–	·	·	·	·
Cc1ccc(S(=O)(=O)N2CCN(CC(=O)Nc3ccc(N4CCOCC4)cc3)CC2)cc1C	–	–	–	–	–	–	·	·	·	·
CCOC(=O)c1cn(Cc2ccccc2)c(C(=O)OC(C)(C)C)c1O	–	100	–	·	–	–	32%	–	–	–
Cc1ccc(O)c(Sc2cc(C)ccc2O)c1	·	25	–	–	–	·	38.0%	–	–	–
Clc1ccc(CSc2nccn2Cc2ccccc2)cc1	–	100	–	–	–	–	44%	–	–	–
